Laboratory results: ChEMBL document CHEMBL1275602, “Daptomycin is effective for treatment of experimental endocarditis due to methicillin-resistant and glycopeptide-intermediate Staphylococcus epidermidis” (Antimicrob Agents Chemother, 2010)
In brackets after ≈: the same amount, converted by molar mass. Activity calls are given as the source filed them.

Assays:
[1] = Cmax in rabbit at 10 mg/kg/day, iv; format: ADME, organism-based, Oryctolagus cuniculus; design: dose 10 mg/kg/day, route intravenous; conditions: in vivo
How it was run: (§1)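 Rabbits given drug i.v. over 15 min by computer-controlled infusion pump, designed to reproduce human serum PK (6 or 10 mg/kg/day human-equivalent regimens). Mean trough and Cmax measured in serum.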

[2] = tested on: Staphylococcus epidermidis; assay: Antimicrobial activity against glycopeptide-intermediate Staphylococcus epidermidis NRS6 in acute infective endocarditis rabbit model assessed as sterile vegetation level at 10 mg/kg/day, iv after 48 hrs; format: functional
How it was run: (§2)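 New Zealand White rabbits (2 kg) with catheter-induced aortic valve endocarditis were infected i.v. with 1 ml of about 1 × 10^9 CFU/ml 48 h after catheter placement. Dosing started 48 h after infection by computer-controlled i.v. infusion simulating human PK, given over 15 min for 48 h. Animals were killed after 6 half-lives. Vegetations were cultured and reported as log10 CFU/g. Sterile meant no growth, including 1-week broth culture. 15 to 17 animals per arm.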

[3] = tested on: Staphylococcus epidermidis; assay: Antimicrobial activity against methicillin-resistant Staphylococcus epidermidis 375 in acute infective endocarditis rabbit model assessed as bacterial titer per gram of vegetation at 6 mg/kg/day, iv after 48 hrs; format: functional
How it was run: (§3)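 New Zealand White rabbits (2 kg) with catheter-induced aortic valve endocarditis. Infected i.v. 48 h after catheter placement with 1 ml of about 1 × 10^9 CFU/ml. Bacteremia confirmed before therapy. Computer-controlled infusion via the vena cava simulated human PK for 48 h. Killed after 6 further half-lives. Vegetations cultured as log10 CFU/g; sterile meant no growth after one week. 15–17 animals per arm.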

[4] = tested on: Staphylococcus epidermidis; assay: Antimicrobial activity against glycopeptide-intermediate Staphylococcus epidermidis NRS6 in acute infective endocarditis rabbit model assessed as bacterial titer per gram of vegetation at 10 mg/kg/day, iv after 48 hrs; format: functional; how it was run: as §2
[5] = tested on: Staphylococcus epidermidis; assay: Antimicrobial activity against methicillin-resistant Staphylococcus epidermidis isolates; format: functional
[6] = tested on: Staphylococcus epidermidis; assay: Antimicrobial activity against methicillin-resistant Staphylococcus epidermidis 375 in acute infective endocarditis rabbit model assessed as sterile vegetation level at 10 mg/kg/day, iv after 48 hrs; format: functional; how it was run: as §3
[7] = tested on: Staphylococcus epidermidis; assay: Antimicrobial activity against methicillin-resistant Staphylococcus epidermidis 375 in acute infective endocarditis rabbit model assessed as bacterial titer per gram of vegetation at 10 mg/kg/day, iv after 48 hrs; format: functional; how it was run: as §3
[8] = tested on: Staphylococcus epidermidis; assay: Bactericidal activity against glycopeptide-intermediate Staphylococcus epidermidis NRS6 at 2 times MIC after 24 hrs by time kill analysis; format: functional, organism-based
How it was run: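 Time-kill in CAMHB with a starting inoculum of 5 × 10^5 to 1 × 10^6 CFU/ml from an overnight culture. […] Viable counts at 0, 4 and 24 h, with carryover handled by dilution. Bactericidal was defined as a ≥3-log10 CFU/ml fall at 24 h versus the inoculum. Run in duplicate.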

[9] = tested on: Staphylococcus epidermidis; assay: Antimicrobial activity against glycopeptide-intermediate Staphylococcus epidermidis NRS6 in acute infective endocarditis rabbit model assessed as bacterial titer per gram of vegetation at 6 mg/kg/day, iv after 48 hrs; format: functional; how it was run: as §2
Oryctolagus cuniculus [10] = assay: Cmin in rabbit at 10 mg/kg/day, iv; format: ADME, organism-based; design: route intravenous; conditions: in vivo; how it was run: as §1
[11] = tested on: Staphylococcus epidermidis; assay: Antimicrobial activity against glycopeptide-intermediate Staphylococcus epidermidis NRS6 by broth microdilution method; format: functional
How it was run: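 Broth microdilution in cation-adjusted Mueller-Hinton broth following CLSI procedures. MIC and MBC determined for each strain. For daptomycin the broth was adjusted to 50 μg/ml calcium. S. aureus ATCC 29213 served as the test control strain.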

[12] = Cmax in rabbit at 10 mg/kg, iv; conditions: in vivo
[13] = tested on: Staphylococcus epidermidis; assay: Antimicrobial activity against glycopeptide-intermediate Staphylococcus epidermidis NRS6 in acute infective endocarditis rabbit model assessed as sterile vegetation level at 6 mg/kg/day, iv after 48 hrs; format: functional; how it was run: as §2
[14] = tested on: Staphylococcus epidermidis; assay: Bactericidal activity against methicillin-resistant Staphylococcus epidermidis 375 at 2 times MIC after 24 hrs by time kill analysis; format: functional, organism-based
How it was run: (§4)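 Time-kill in CAMHB. Overnight culture gave a final inoculum of 5 × 10^5 to 1 × 10^6 CFU/ml. […] Viable counts taken at 0, 4 and 24 h, with carryover removed by dilution. Bactericidal meant at least a 3-log10 CFU/ml fall at 24 h versus the inoculum. Run in duplicate.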

[15] = tested on: Staphylococcus epidermidis; assay: Antimicrobial activity against methicillin-resistant Staphylococcus epidermidis 375 by broth microdilution method; format: functional
How it was run: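 Broth microdilution in cation-adjusted Mueller-Hinton broth following CLSI procedures. MIC and MBC determined for each strain. For daptomycin the broth was adjusted to 50 μg/ml calcium.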

[16] = tested on: Staphylococcus epidermidis; assay: Antimicrobial activity against methicillin-resistant Staphylococcus epidermidis 375 in acute infective endocarditis rabbit model assessed as sterile vegetation level at 6 mg/kg/day, iv after 48 hrs; format: functional; how it was run: as §3
[17] = tested on: Staphylococcus epidermidis; assay: Bacteriostatic activity against glycopeptide-intermediate Staphylococcus epidermidis NRS6 at MIC after 24 hrs by time kill analysis; format: functional, organism-based; how it was run: as §4
[18] = tested on: Staphylococcus epidermidis; assay: Antimicrobial activity against glycopeptide-intermediate Staphylococcus epidermidis NRS6 in acute infective endocarditis rabbit model assessed as sterile vegetation level at 15 mg/kg administered every 12 hrs, iv measured after 48 hrs; format: functional; how it was run: as §3
[19] = tested on: Staphylococcus epidermidis; assay: Antimicrobial activity against methicillin-resistant Staphylococcus epidermidis 375 in acute infective endocarditis rabbit model assessed as sterile vegetation level at 15 mg/kg, iv administered every 12 hrs measured after 48 hrs; format: functional; how it was run: as §3
[20] = tested on: Staphylococcus epidermidis; assay: Bacteriostatic activity against glycopeptide-intermediate Staphylococcus epidermidis NRS6 at 2 times MIC after 24 hrs by time kill analysis; format: functional, organism-based; how it was run: as §4
[21] = tested on: Staphylococcus epidermidis; assay: Bacteriostatic activity against methicillin-resistant Staphylococcus epidermidis 375 at 0.5 times MIC after 24 hrs by time kill analysis; format: functional, organism-based; how it was run: as §4
[22] = tested on: Staphylococcus epidermidis; assay: Bactericidal activity against glycopeptide-intermediate Staphylococcus epidermidis NRS6 assessed as reduction in bacterial CFU at 2 times MIC after 24 hrs by time kill analysis; format: functional
[23] = tested on: Staphylococcus epidermidis; assay: Antimicrobial activity against methicillin-resistant Staphylococcus epidermidis 375 in acute infective endocarditis rabbit model assessed as sterile vegetation level at 15 mg/kg, iv administered every 6 hrs measured after 48 hrs; format: functional; how it was run: as §3
[24] = tested on: Staphylococcus epidermidis; assay: Antimicrobial activity against glycopeptide-intermediate Staphylococcus epidermidis NRS6 in acute infective endocarditis rabbit model assessed as bacterial titer per gram of vegetation at 15 mg/kg administered every 12 hrs, iv measured after 48 hrs; format: functional; how it was run: as §3
[25] = tested on: Staphylococcus epidermidis; assay: Bacteriostatic activity against methicillin-resistant Staphylococcus epidermidis 375 at MIC after 24 hrs by time kill analysis; format: functional, organism-based; how it was run: as §4
[26] = tested on: Staphylococcus epidermidis; assay: Bacteriostatic activity against glycopeptide-intermediate Staphylococcus epidermidis NRS6 at 0.5 times MIC after 24 hrs by time kill analysis; format: functional, organism-based; how it was run: as §4
[27] = tested on: Staphylococcus epidermidis; assay: Antimicrobial activity against methicillin-resistant Staphylococcus epidermidis 375 in acute infective endocarditis rabbit model assessed as bacterial titer per gram of vegetation at 15 mg/kg administered every 6 hrs, iv measured after 48 hrs; format: functional; how it was run: as §3
[28] = tested on: Staphylococcus epidermidis; assay: Bacteriostatic activity against methicillin-resistant Staphylococcus epidermidis 375 at 2 times MIC after 24 hrs by time kill analysis; format: functional, organism-based; how it was run: as §4
[29] = tested on: Staphylococcus epidermidis; assay: Antimicrobial activity against methicillin-resistant Staphylococcus epidermidis 375 in acute infective endocarditis rabbit model assessed as bacterial titer per gram of vegetation at 15 mg/kg administered every 12 hrs, iv measured after 48 hrs; format: functional; how it was run: as §3
Oryctolagus cuniculus [30] = assay: Cmin in methicillin-resistant Staphylococcus epidermidis 375 infected rabbit at 60 mg/kg, iv; conditions: in vivo

With CCCCCCCCCC(=O)N[C@@H](Cc1c[nH]c2ccccc12)C(=O)N[C@H](CC(N)=O)C(=O)N[C@@H](CC(=O)O)C(=O)N[C@@H]1C(=O)NCC(=O)N[C@@H](CCCN)C(=O)N[C@@H](CC(=O)O)C(=O)N[C@H](C)C(=O)N[C@@H](CC(=O)O)C(=O)NCC(=O)N[C@H](CO)C(=O)N[C@@H]([C@H](C)CC(=O)O)C(=O)N[C@@H](CC(=O)c2ccccc2N)C(=O)O[C@@H]1C the Cmax [1] was 146 µg/mL, the Activity [2] was 0% and the log10cfu [3] was 0. The log10cfu [4] was 3.9, the MIC [5] was no less than 2 µg/mL and the Activity [6] was 73%. For the same molecule, the log10cfu [7] was 0, the Activity [8] was “Active” and the log10cfu [9] was 3.7. For the same molecule, the Cmin (Oryctolagus cuniculus [10]) was 18.04 µg/mL, the MBC [11] was 4 µg/mL (≈ 2.47 µM) and the MIC [11] was 2 µg/mL (≈ 1.23 µM). For the same molecule, the Cmax [12] was 146 µg/mL, the Activity [13] was 6% and the Activity [14] was “Active”. For the same molecule, the MBC [15] was 1 µg/mL (≈ 0.617 µM), the MIC [15] was 0.5 µg/mL (≈ 0.309 µM) and the Activity [16] was 60%.
Work on CO[C@H]1/C=C/O[C@@]2(C)Oc3c(C)c(O)c4c(O)c(c(/C=N/N5CCN(C)CC5)c(O)c4c3C2=O)NC(=O)/C(C)=C\C=C\[C@H](C)[C@H](O)[C@@H](C)[C@@H](O)[C@@H](C)[C@H](OC(C)=O)[C@@H]1C [RIFAMPIN] yielded an MBC [11] greater than 0.25 µg/mL and an MIC [11] of 0.008 µg/mL (≈ 0.00972 µM).
In the case of CN[C@H](CC(C)C)C(=O)N[C@H]1C(=O)N[C@@H](CC(N)=O)C(=O)N[C@H]2C(=O)N[C@H]3C(=O)N[C@H](C(=O)N[C@H](C(=O)O)c4cc(O)cc(O)c4-c4cc3ccc4O)[C@H](O)c3ccc(c(Cl)c3)Oc3cc2cc(c3O[C@@H]2O[C@H](CO)[C@@H](O)[C@H](O)[C@H]2O[C@H]2C[C@](C)(N)[C@H](O)[C@H](C)O2)Oc2ccc(cc2Cl)[C@H]1O [VANCOMYCIN], the Activity [17] is reported as “Active”, the Activity [18] is reported as 0% and the Activity [19] is reported as 19%. The Activity [20] was “Active”, the Activity [21] was “Active” and the “fold change (FC)” value [22] was 2.8. For the same molecule, the Activity [23] was 33%, the log10cfu [24] was 7.1 and the Activity [25] was “Active”. The Activity [26] was “Active”, the log10cfu [27] was 2 and the MBC [11] was 16 µg/mL (≈ 11 µM). The MIC [11] was 8 µg/mL (≈ 5.52 µM), the Activity [28] was “Active” and the log10cfu [29] was 2. The Cmin (Oryctolagus cuniculus [30]) was 20 µg/mL and the MBC [15] was 4 µg/mL (≈ 2.76 µM).
GENTAMICIN gave an MIC [11] of 64 µg/mL.
